In ChEMBL document CHEMBL3808334, “Synthesis and in vitro evaluation of novel triazine analogues as anticancer agents and their interaction studies with bovine serum albumin” (Eur J Med Chem, 2016):

Experiments:
Format in all cases: functional
MCF7 = experiment: Growth inhibition of human MCF7 cells assessed as cell growth at 10^-4 M incubated for 48 hrs by sulforhodamine B assay; settings: MCF7, 48 h, read-out: Activity
[1] = Growth inhibition of human RPMI8226 cells incubated for 48 hrs by sulforhodamine B assay; settings: RPMI-8226, 48 h
In short: (§1)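 Cells were plated at 5,000–40,000 per well according to doubling time and preincubated 24 h at 37 °C in 5% CO2; time-zero plates were then TCA-fixed. Five concentrations (10-fold or ½-log dilutions, DMSO stock) were incubated 48 h. Cells were TCA-fixed, stained with 0.4% SRB and read at 515 nm. GI50 was taken where [(Ti−Tz)/(C−Tz)]×100 = 50.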

[2] = Growth inhibition of human SW620 cells incubated for 48 hrs by sulforhodamine B assay; settings: SW-620, 48 h; in short: as §1
[3] = Growth inhibition of human UO31 cells incubated for 48 hrs by sulforhodamine B assay; settings: UO-31, 48 h; for CC50: read-out: pLC50 (the source's name) (converted); in short: as §1
A498 [4] = experiment: Growth inhibition of human A498 cells assessed as cell growth at 10^-5 M incubated for 48 hrs by sulforhodamine B assay; settings: A498, 48 h, read-out: Activity
In short: (§2)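 Five-dose assay: five concentrations from 10-fold or ½-log serial dilutions. Cells are plated at 5,000–40,000 per well according to doubling time, grown 24 h, then exposed 48 h at 37 °C, 5% CO₂. Fixed with cold 50% TCA (final addition) for 60 min at 4 °C and stained with 0.4% SRB in 1% acetic acid. Bound dye is solubilized in 10 mM Tris base and read at 515 nm. GI₅₀ is where [(Ti−Tz)/(C−Tz)]×100 = 50, with a time-zero plate as Tz.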

[5] = Growth inhibition of human BT549 cells assessed as cell growth at 10^-8 M incubated for 48 hrs by sulforhodamine B assay; settings: BT-549, 48 h, read-out: Activity; in short: as §2
[6] = Growth inhibition of human HCC2998 cells assessed as cell growth at 10^-7 M incubated for 48 hrs by sulforhodamine B assay; settings: HCC 2998, 48 h, read-out: Activity
In short: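 Cells seeded at 5,000–40,000/well according to doubling time and preincubated 24 h at 37 °C, 5% CO2. Time-zero plates were TCA-fixed. DMSO concentrate was diluted in medium with 50 µg/ml gentamicin to give five concentrations (10-fold or ½ log steps), then exposed 48 h. Cells were TCA-fixed, stained with 0.4% SRB and read at 515 nm. Percent growth was taken against time-zero and control; GI50, TGI and LC50 derived.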

[7] = Growth inhibition of human MOLT4 cells assessed as cell growth at 10^-4 M incubated for 48 hrs by sulforhodamine B assay; settings: MOLT-4, 48 h, read-out: Activity
HT-29 = experiment: Growth inhibition of human HT-29 cells assessed as cell growth at 10^-4 M incubated for 48 hrs by sulforhodamine B assay; settings: HT-29, 48 h, read-out: Activity
[8] = Growth inhibition of human SF539 cells assessed as cell growth at 10^-7 M incubated for 48 hrs by sulforhodamine B assay; settings: SF-539, 48 h, read-out: Activity
MDA-MB-435 = experiment: Growth inhibition of human MDA-MB-435 cells assessed as cell growth at 10^-7 M incubated for 48 hrs by sulforhodamine B assay; settings: MDA-MB-435, 48 h, read-out: Activity
SK-MEL-5 = experiment: Growth inhibition of human SK-MEL-5 cells assessed as cell growth at 10 uM incubated for 48 hrs by sulforhodamine B assay; settings: SK-MEL-5, 48 h, read-out: Activity
[9] = Growth inhibition of human OVCAR4 cells assessed as cell growth at 10 uM incubated for 48 hrs by sulforhodamine B assay; settings: OVCAR-4, 48 h, read-out: Activity
[10] = Growth inhibition of human OVCAR8 cells assessed as cell growth at 10 uM incubated for 48 hrs by sulforhodamine B assay; settings: OVCAR-8, 48 h, read-out: Activity
[11] = Growth inhibition of human Caki1 cells assessed as cell growth at 10 uM incubated for 48 hrs by sulforhodamine B assay; settings: CAKI-1, 48 h, read-out: Activity
In short: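 Primary screen at one dose (10 µM) across 60 human cancer cell lines. Readout was growth percent relative to untreated control and time-zero.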

[12] = Growth inhibition of human BT549 cells assessed as cell growth at 10 uM incubated for 48 hrs by sulforhodamine B assay; settings: BT-549, 48 h, read-out: Activity
In short: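 One-dose screen at 10 µM final. Cells are plated at 5,000–40,000 per well according to doubling time and preincubated 24 h at 37 °C, 5% CO₂. Compound (DMSO stock diluted in medium with 50 µg/ml gentamicin) is then added for 48 h. Growth percent is read by sulforhodamine B staining, absorbance at 515 nm.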

A498 [13] = experiment: Growth inhibition of human A498 cells assessed as cell growth at 10^-7 M incubated for 48 hrs by sulforhodamine B assay; settings: A498, 48 h, read-out: Activity; in short: as §2
[14] = Growth inhibition of human HL-60(TB) cells assessed as cell growth at 10^-6 M incubated for 48 hrs by sulforhodamine B assay; settings: HL-60, 48 h, read-out: Activity
In short: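 Cells plated at 5,000–40,000/well according to doubling time and preincubated 24 h at 37 °C, 5% CO₂, with time-zero plates TCA-fixed. Drugs were kept as DMSO concentrates at 400× the top concentration and diluted in medium with 50 µg/ml gentamicin. Five 10-fold or ½-log dilutions were run for 48 h, followed by SRB staining and A515. Percent growth = (Ti−Tz)/(C−Tz)×100, or (Ti−Tz)/Tz×100 when Ti<Tz.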

NCI-H23 = experiment: Growth inhibition of human NCI-H23 cells assessed as cell growth at 10^-6 M incubated for 48 hrs by sulforhodamine B assay; settings: NCI-H23, 48 h, read-out: Activity
[15] = Growth inhibition of human SF268 cells assessed as cell growth at 10^-6 M incubated for 48 hrs by sulforhodamine B assay; settings: SF-268, 48 h, read-out: Activity
[16] = Growth inhibition of human SNB19 cells assessed as cell growth at 10^-6 M incubated for 48 hrs by sulforhodamine B assay; settings: SNB-19, 48 h, read-out: Activity
[17] = Growth inhibition of human UACC62 cells assessed as cell growth at 10^-5 M incubated for 48 hrs by sulforhodamine B assay; settings: UACC-62, 48 h, read-out: Activity
NCI-H460 = experiment: Growth inhibition of human NCI-H460 cells assessed as cell growth at 10 uM incubated for 48 hrs by sulforhodamine B assay; settings: NCI-H460, 48 h, read-out: Activity
[18] = read-out: LC50 (the source's name)
[19] = read-out: pLC50 (the source's name) (converted)

Row | Compound | growth at 100 µM (MCF7) [%] | GI50 ([1]; read-out: GI50) [nM] | TGI ([1]; read-out: TGI) [µM] | GI50 ([1]; read-out: pGI50 (converted)) [nM] | TGI ([1]; read-out: pTGI (converted)) [µM] | GI50 ([2]; read-out: GI50) [nM] | CC50 [2, 18] [µM] | TGI ([2]; read-out: TGI) [µM] | GI50 ([2]; read-out: pGI50 (converted)) [nM] | CC50 [2, 19] [µM] | TGI ([2]; read-out: pTGI (converted)) [µM] | GI50 ([3]; read-out: GI50) [nM] | TGI ([3]; read-out: TGI) [µM] | GI50 ([3]; read-out: pGI50 (converted)) [nM] | TGI ([3]; read-out: pTGI (converted)) [µM] | growth at 10 µM (A498 [4]) [%] | growth at 0.01 µM [5] [%] | growth at 0.1 µM [6] [%] | growth at 100 µM [7] [%] | growth at 100 µM (HT-29) [%] | further results
1 | Fc1ccc(-c2nc(Nc3ccc(-c4nc5ccccc5[nH]4)cc3)nc(N3CCOCC3)n2)cc1 | 1 | 1930 | 6.54 | 1950 | 6.61 | 2190 | > 100 | 4.8 | 2190 | > 100 | 4.79 | 2160 | 5.64 | 2140 | 5.62 | -60 | 94 | 95 | -33 | -43 | CC50 [1, 18]: > 100 µM; CC50 [1, 19]: > 100 µM; LC50 [3]: > 100 µM; CC50 [3]: > 100 µM; growth at 0.1 µM [8]: 92%; growth at 0.1 µM (MDA-MB-435): 102%; growth at 10 µM (SK-MEL-5): -90.7%; growth at 10 µM [9]: 59.8%; growth at 10 µM [10]: 39.2%; growth at 10 µM [11]: -56.6%; growth at 10 µM [12]: 5.16%; growth at 0.1 µM (A498 [13]): 83%; growth at 1 µM [14]: 81%; growth at 1 µM (NCI-H23): 85%; growth at 1 µM [15]: 89%; growth at 1 µM [16]: 92%; growth at 10 µM [17]: -70%; growth at 10 µM (NCI-H460): 0.13%
2 | c1ccc2[nH]c(-c3ccc(Nc4nc(N5CCCCC5)nc(N5CCOCC5)n4)cc3)nc2c1 | -5 | 2230 | 6.58 | 2240 | 6.61 | 2340 | 74.7 | 5.87 | 2340 | 74.1 | 5.89 | 2000 | 5.14 | 2000 | 5.13 | -51 | 94 | 105 | -34 | -46 | CC50 [1, 18]: > 100 µM; CC50 [1, 19]: > 100 µM; LC50 [3]: > 100 µM; CC50 [3]: > 100 µM; growth at 0.1 µM [8]: 96%; growth at 0.1 µM (MDA-MB-435): 95%; growth at 10 µM (SK-MEL-5): -90.8%; growth at 10 µM [9]: 61.2%; growth at 10 µM [10]: 45.7%; growth at 10 µM [11]: -46.9%; growth at 10 µM [12]: 23.1%; growth at 0.1 µM (A498 [13]): 81%; growth at 1 µM [14]: 100%; growth at 1 µM (NCI-H23): 91%; growth at 1 µM [15]: 96%; growth at 1 µM [16]: 99%; growth at 10 µM [17]: -53%; growth at 10 µM (NCI-H460): 0.81%
3 | c1ccc(-c2nc(Nc3ccc(-c4nc5ccccc5[nH]4)cc3)nc(N3CCOCC3)n2)cc1 | -52 | 1110 | 4.23 | 1120 | 4.27 | 627 | 5.82 | 2.17 | 631 | 5.75 | 2.19 | 1320 | 2.91 | 1320 | 2.88 | -76 | 99 | 97 | -52 | -76 | CC50 [1, 18]: > 100 µM; CC50 [1, 19]: > 100 µM; LC50 [3]: 6.4 µM; CC50 [3]: 6.46 µM; growth at 0.1 µM [8]: 93%; growth at 0.1 µM (MDA-MB-435): 101%; growth at 10 µM (SK-MEL-5): -95.4%; growth at 10 µM [9]: -47.2%; growth at 10 µM [10]: -50.4%; growth at 10 µM [11]: -89.4%; growth at 10 µM [12]: 33.6%; growth at 0.1 µM (A498 [13]): 84%; growth at 1 µM [14]: -7%; growth at 1 µM (NCI-H23): 93%; growth at 1 µM [15]: 86%; growth at 1 µM [16]: 92%; growth at 10 µM [17]: -71%; growth at 10 µM (NCI-H460): -67.2%
4 | Clc1ccc(-c2nc(Nc3ccc(-c4nc5ccccc5[nH]4)cc3)nc(N3CCOCC3)n2)cc1 | -17 | 257 | 0.682 | 257 | 0.676 | 186 | 0.742 | 0.372 | 186 | 0.741 | 0.372 | 1510 | 3.03 | 1510 | 3.02 | -83 | 96 | 93 | -41 | -42 | growth at 0.1 µM [8]: 98%; growth at 0.1 µM (MDA-MB-435): 98%; growth at 10 µM (SK-MEL-5): -97.6%; growth at 10 µM [9]: -73.9%; growth at 10 µM [10]: -73.8%; growth at 10 µM [11]: -93.6%; growth at 10 µM [12]: -73.6%; growth at 0.1 µM (A498 [13]): 82%; growth at 1 µM [14]: -29%; growth at 1 µM (NCI-H23): 85%; growth at 1 µM [15]: 3%; growth at 1 µM [16]: 17%; growth at 10 µM [17]: -77%; growth at 10 µM (NCI-H460): -80.3%
